Series [1] concerns the target Sodium/hydrogen exchanger 1 (Homo sapiens, UniProt P19634). Briefly: Screened in AP1 cells expressing human NHE-1 for sodium hydrogen exchange activity. The class given is functional, cell-based. In short, it runs like this:
(§1)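 AP1 cell monolayers expressing the given human NHE isoform, loaded with BCECF-AM (5 µM final, 30 min, room temperature) in NaCl-HEPES pH 7.3. Acid load by NH4Cl-HEPES for 9 min, then washes in Na+-free choline buffer. Drug preincubation 7.5 min, then NaCl added (135 mM final). Fluorescence 485/444 nm excitation ratio (538 nm emission) read after 5 min, minus no-NaCl activity. IC50 from 8-point dose-response curve, mean ± SEM of several experiments.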

Series [2] can be described thus: Oral bioavailability in rat. The format is ADME, organism-based. To be noted: in vivo. In a few lines:
(§2)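 Rats (n = 3) given a single 10 µmol/kg dose either intra-arterially or orally. Plasma samples analysed by LC/MS/MS. PK parameters are means ± SEM of the three animals.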

A short description of series [3]: Plasma clearance in rats was determined. The class given is ADME, organism-based. To be noted: rat. In short, it runs like this:
as §2

The nature of series [4]: Volume distribution at steady state in rats was determined. The format is ADME, organism-based. To be noted: rat, in vivo; read-out: VSS. In a few lines:
as §2

A short description of series [5]: Half life period in rats was determined. The format is ADME, organism-based. To be noted: rat, in vivo. In short, it runs like this: as §2
For series [6], the target named is T1, Sodium/hydrogen exchanger 2 (Homo sapiens, UniProt Q9UBY0).
T1 sequence (Q9UBY0 whole entry): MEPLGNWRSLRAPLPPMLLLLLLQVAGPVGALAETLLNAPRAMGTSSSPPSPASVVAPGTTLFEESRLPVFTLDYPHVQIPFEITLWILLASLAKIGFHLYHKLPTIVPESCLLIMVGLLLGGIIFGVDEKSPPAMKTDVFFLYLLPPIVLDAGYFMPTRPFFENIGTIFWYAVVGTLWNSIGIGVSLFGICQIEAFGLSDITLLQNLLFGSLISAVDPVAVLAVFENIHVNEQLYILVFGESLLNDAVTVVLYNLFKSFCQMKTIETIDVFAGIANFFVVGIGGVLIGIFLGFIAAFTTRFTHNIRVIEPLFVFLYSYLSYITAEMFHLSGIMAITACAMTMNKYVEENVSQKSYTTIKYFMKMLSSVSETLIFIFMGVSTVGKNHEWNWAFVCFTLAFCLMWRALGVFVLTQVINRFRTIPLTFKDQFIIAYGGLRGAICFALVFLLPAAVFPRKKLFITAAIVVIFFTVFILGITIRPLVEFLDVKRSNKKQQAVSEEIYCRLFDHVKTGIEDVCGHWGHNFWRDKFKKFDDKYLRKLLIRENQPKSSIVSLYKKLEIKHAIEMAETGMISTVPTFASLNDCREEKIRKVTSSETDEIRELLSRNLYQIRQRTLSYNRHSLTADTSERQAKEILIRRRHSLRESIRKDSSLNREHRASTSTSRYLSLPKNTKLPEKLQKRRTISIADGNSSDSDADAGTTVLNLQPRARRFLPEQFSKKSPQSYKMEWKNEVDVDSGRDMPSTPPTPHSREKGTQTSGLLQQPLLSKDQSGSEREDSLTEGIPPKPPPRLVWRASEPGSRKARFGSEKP
Briefly: Compound is screened in AP1 cells expressing human NHE-2 for sodium hydrogen exchange activity. The format is functional, cell-based. In a few lines: as §1

The target of series [7] is T2, Sodium/hydrogen exchanger 3 (Homo sapiens, UniProt P48764).
T2 sequence (P48764 whole entry): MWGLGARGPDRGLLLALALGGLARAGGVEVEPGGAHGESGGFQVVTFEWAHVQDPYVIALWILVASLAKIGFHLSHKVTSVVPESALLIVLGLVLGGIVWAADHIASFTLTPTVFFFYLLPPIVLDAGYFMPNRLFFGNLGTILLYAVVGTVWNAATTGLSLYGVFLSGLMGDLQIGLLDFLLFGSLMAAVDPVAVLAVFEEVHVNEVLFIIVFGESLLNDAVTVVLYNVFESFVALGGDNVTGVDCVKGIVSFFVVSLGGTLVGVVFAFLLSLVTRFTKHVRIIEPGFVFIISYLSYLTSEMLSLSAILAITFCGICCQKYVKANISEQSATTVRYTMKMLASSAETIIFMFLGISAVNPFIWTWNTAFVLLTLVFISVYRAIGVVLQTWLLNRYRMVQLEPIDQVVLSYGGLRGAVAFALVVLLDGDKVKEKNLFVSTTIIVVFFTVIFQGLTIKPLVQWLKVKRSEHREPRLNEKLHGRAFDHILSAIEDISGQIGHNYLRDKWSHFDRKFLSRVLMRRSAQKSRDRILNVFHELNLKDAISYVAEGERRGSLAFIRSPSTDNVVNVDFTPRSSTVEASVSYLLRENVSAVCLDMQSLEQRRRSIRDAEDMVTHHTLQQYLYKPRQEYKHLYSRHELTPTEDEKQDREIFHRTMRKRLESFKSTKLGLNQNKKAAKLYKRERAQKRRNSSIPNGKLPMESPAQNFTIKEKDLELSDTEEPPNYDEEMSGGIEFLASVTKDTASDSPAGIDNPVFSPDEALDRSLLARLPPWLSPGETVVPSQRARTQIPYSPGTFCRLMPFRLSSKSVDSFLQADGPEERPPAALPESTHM
Briefly: Compound is screened in AP1 cells expressing human NHE-3 for sodium hydrogen exchange activity. The class given is functional, cell-based. In a few lines:
as §1

In series [8] the target is T3, Sodium/hydrogen exchanger 5 (Homo sapiens, UniProt Q14940).
T3 sequence (Q14940 whole entry): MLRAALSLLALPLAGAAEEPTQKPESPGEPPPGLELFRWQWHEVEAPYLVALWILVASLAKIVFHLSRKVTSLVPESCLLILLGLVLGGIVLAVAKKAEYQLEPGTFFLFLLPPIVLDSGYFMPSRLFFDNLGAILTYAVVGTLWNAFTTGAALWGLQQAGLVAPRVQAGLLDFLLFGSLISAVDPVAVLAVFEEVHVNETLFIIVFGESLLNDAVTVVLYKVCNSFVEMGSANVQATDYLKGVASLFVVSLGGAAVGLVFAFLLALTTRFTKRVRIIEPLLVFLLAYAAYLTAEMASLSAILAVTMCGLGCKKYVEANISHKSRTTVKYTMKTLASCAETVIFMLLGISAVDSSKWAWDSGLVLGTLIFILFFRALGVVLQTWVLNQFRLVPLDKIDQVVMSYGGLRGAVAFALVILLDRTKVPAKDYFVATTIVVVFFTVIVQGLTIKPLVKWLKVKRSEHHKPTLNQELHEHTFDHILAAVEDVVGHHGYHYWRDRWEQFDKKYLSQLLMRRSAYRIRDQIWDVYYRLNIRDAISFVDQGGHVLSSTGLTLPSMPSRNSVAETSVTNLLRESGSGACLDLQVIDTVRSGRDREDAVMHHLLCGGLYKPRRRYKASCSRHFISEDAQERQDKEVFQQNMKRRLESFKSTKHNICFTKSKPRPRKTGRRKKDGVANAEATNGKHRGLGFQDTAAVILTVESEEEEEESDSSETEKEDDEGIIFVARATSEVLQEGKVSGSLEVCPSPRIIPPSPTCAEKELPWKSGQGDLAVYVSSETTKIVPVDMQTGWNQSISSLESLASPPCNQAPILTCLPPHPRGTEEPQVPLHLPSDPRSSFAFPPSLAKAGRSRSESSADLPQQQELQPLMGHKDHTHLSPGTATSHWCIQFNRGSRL
In words: Compound is screened in AP1 cells expressing human NHE-5 for sodium hydrogen exchange activity. The format is functional, cell-based. In a few lines: as §1

Chain of Sodium/hydrogen exchanger 1 (P19634 whole entry, canonical isoform): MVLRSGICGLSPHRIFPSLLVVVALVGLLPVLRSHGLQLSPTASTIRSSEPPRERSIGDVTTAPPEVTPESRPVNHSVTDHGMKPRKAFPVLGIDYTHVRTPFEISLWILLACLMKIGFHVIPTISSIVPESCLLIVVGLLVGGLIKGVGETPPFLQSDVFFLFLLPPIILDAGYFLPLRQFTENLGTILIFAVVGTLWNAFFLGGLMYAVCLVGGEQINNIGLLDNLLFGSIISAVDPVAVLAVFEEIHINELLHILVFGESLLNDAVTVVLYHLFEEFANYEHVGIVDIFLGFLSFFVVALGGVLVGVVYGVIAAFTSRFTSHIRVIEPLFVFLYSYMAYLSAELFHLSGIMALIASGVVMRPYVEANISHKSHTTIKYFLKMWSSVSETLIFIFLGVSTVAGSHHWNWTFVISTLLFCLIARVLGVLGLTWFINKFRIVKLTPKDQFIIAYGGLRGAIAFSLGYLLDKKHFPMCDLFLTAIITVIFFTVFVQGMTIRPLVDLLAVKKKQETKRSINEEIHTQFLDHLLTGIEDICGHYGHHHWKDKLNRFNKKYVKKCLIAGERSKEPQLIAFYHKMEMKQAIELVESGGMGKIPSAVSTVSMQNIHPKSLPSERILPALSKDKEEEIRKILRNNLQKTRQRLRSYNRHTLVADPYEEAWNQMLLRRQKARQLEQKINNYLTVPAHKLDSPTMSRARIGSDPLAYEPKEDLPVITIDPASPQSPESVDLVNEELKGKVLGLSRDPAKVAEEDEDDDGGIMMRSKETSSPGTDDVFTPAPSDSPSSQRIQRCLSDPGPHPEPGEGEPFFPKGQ

In general, IC50 refers to the midpoint of a concentration-inhibition curve. Low values mean greater potency, high ones weaker potency. Take `Cc1cc([C@@H]2[C@@H](C(=O)N=C(N)N)C2(C)C)ccc1F`: in series [1], the IC50 is 32 nM.

`N=C(N)NC(=O)[C@H]1C[C@@H]1c1cccc([N+](=O)[O-])c1`: inhibition in series [1] was half-maximal at 1600 nM (IC50).

A word on the bioavailability: it is dose-corrected exposure relative to a reference, in per cent. High values mean good availability, low ones poor availability. For orientation: clearance means the volume of plasma or blood freed of the substance per unit of time. Low readings indicate inefficient removal, high ones efficient removal. What is called half-life is the time needed for the level to fall by half in the phase considered. As to `N=C(N)NC(=O)[C@H]1C[C@@H]1c1cc(Cl)ccc1Cl`, the IC50 in series [1] stood at 40 nM. In series [2], the bioavailability turned out to be 13%. Moreover, in series [3], the clearance was found to be 143 mL/min/kg. The Vd in series [4] turned out to be 21 L/kg. In addition, the half-life in series [5] was 3.4 h.

In the case of `CC(C)c1cc([C@@H]2[C@@H](C(=O)N=C(N)N)C2(C)C)ccc1F`, the midpoint of inhibition in series [1], the IC50, lay at 17 nM.

In series [1], `N=C(N)NC(=O)[C@H]1C[C@@H]1c1ccccc1Cl` displayed an IC50 of 980 nM.

With `CC(C)c1ccc([C@H]2C[C@@H]2C(=O)NC(=N)N)cc1`, in series [1], the IC50 was greater than 30000 nM.

`N=C(N)NC(=O)[C@H]1C[C@@H]1c1ccc(F)c(Br)c1` displayed an IC50 in series [1] of 90 nM.

In turn, `CCc1cc([C@@H]2[C@@H](C(=O)NC(=N)N)C2(C)C)ccc1F` showed an IC50 in series [1] of 5 nM.

As for `N=C(N)NC(=O)[C@H]1C[C@@H]1c1ccccc1`, the IC50 in series [1] worked out at 3500 nM.

In turn, `N=C(N)NC(=O)[C@H]1C[C@@H]1c1ccc(F)cc1` came in with an IC50 in series [1] of 1600 nM.

As for `CC1(C)[C@H](C(=O)N=C(N)N)[C@H]1c1cc(Cl)ccc1Cl`, the IC50 in series [1] was determined as 5 nM. This compound gave a bioavailability in series [2] of 47%. In addition, the clearance in series [3] came to 44 mL/min/kg. Besides, the Vd in series [4] stood at 23 L/kg. Besides, the half-life in series [5] was 8 h.

With `N=C(N)NC(=O)[C@H]1C[C@@H]1c1ccc(Cl)cc1`, the IC50 in series [1] was found to be 2900 nM.

`CC1(C)[C@H](C(=O)N=C(N)N)[C@H]1c1ccccc1`: in series [1], the IC50 is 69 nM.

`COc1cccc([C@H]2C[C@@H]2C(=O)NC(=N)N)c1` yielded a concentration for half-maximal inhibition (IC50) in series [1] of 540 nM.

For the compound `N=C(N)NC(=O)[C@H]1C[C@@H]1c1cccc2c1CCO2`, the midpoint of inhibition in series [1], the IC50, lay at 120 nM. For the same compound, the bioavailability in series [2] came out at 49%. Also, in series [3], the clearance was found to be 120 mL/min/kg. In series [4], the Vd is 6 L/kg. In series [5], this compound showed a half-life of 1.3 h.

In turn, `CC1(C)[C@H](C(=O)NC(=N)N)[C@H]1c1cccc(Cl)c1` came in with an IC50 in series [1] of 14 nM.

In turn, `COc1cccc([C@@H]2[C@@H](C(=O)NC(=N)N)C2(C)C)c1` came in with an IC50 in series [1] of 12 nM.

For `N=C(N)NC(=O)[C@H]1C[C@@H]1c1cccc(Cl)c1`, the IC50 in series [1] was found to be 280 nM.

Compound `N=C(N)NC(=O)[C@H]1C[C@@H]1c1ccc([N+](=O)[O-])cc1` had an IC50 in series [1] greater than 30000 nM.

On to `CC1(C)[C@H](C(=O)N=C(N)N)[C@H]1c1ccc(F)c(Br)c1`, for which the IC50 in series [1] worked out at 3 nM.

In turn, `CC1(C)[C@H](C(=O)NC(=N)N)[C@H]1c1cc(Cl)cc(Cl)c1` gave an IC50 in series [1] of 6 nM.

Turning to `CC1(C)[C@H](C(=O)N=C(N)N)[C@H]1c1cccc2c1CCO2`, the concentration for half-maximal inhibition (IC50) is 9 nM in series [1], 1800 nM in series [6], greater than 30000 nM in series [7] and 3360 nM in series [8]. The compound also registered a bioavailability in series [2] of 63%. In addition, the clearance in series [3] was found to be 74 mL/min/kg. Besides, in series [4], the Vd turned out to be 8.6 L/kg. The half-life in series [5] was 3 h.

In the case of `CC(C)c1ccc(C(=O)NC(=N)N)cc1S(C)(=O)=O` [CARIPORIDE], the IC50 in series [1] was 3400 nM; in series [6] it was 62000 nM; in series [7] it was greater than 30000 nM; in series [8] it was greater than 30000 nM.

For the compound `Cc1cc(-n2cccc2)c(S(C)(=O)=O)cc1C(=O)NC(=N)N` [ENIPORIDE], the IC50 in series [1] was 380 nM; in series [6] it was 17000 nM; in series [7], greater than 30000 nM; in series [8], greater than 30000 nM.

(Values after ChEMBL document CHEMBL1134619, “Arylcyclopropanecarboxyl guanidines as novel, potent, and selective inhibitors of the sodium hydrogen exchanger isoform-1” (J Med Chem, 2001).)
